High-throughput results: PubChem BioAssay, several laboratories
Rows were chosen to be rich in hits. Some 2.5% of all compounds tested hit in one or more screens of this group.
IMP-1 inh: IMP-1 metallo-beta-lactamase inhibitors, primary screen, biochemical, epi-absorbance readout, Pseudomonas aeruginosa enzyme; metallo-beta-lactamase IMP-1 (Pseudomonas aeruginosa); purified IMP-1, nitrocefin hydrolysis, epi-absorbance fluorescence; inhibition, % at 5.6 µM; actives 0.45% (n = 290,000); AID 1556, 2009;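 active = inhibition above the mean plus 3 SD of all compounds in the same screening run, cut at about 4.5% in these data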;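 note: 0% = IMP-1 with DMSO and 100% = DMSO wells lacking enzyme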
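assay system = purified recombinant IMP-1 metallo-beta-lactamase enzyme | schedule = 15 min preincubation plus 25 min reaction at 25 °C | signal = Epi-absorbance fluorescence, 480 nm excitation, 530 nm emission | read-out basis = percent inhibition from optical density relative to buffer-blank wells | controls = IMP-1 with DMSO as 0%, enzyme-free DMSO as 100%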
HTR2A ag: mouse Htr2a agonists via beta-arrestin recruitment, primary screen, cell-based, luminescence | CHO-K1 mHTR2A beta-arrestin complementation; percent of 30 µM serotonin response | activation, % at 7.6 µM | actives 0.66% (n = 360,000);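 active = activation above a run cutoff, the mean activation of all tested compounds plus 3 SD, cut at about 14% in these data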;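 note: 0% = plate median of compound wells and 100% = 30 µM serotonin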
Target sequence (P35363 whole entry, looked up): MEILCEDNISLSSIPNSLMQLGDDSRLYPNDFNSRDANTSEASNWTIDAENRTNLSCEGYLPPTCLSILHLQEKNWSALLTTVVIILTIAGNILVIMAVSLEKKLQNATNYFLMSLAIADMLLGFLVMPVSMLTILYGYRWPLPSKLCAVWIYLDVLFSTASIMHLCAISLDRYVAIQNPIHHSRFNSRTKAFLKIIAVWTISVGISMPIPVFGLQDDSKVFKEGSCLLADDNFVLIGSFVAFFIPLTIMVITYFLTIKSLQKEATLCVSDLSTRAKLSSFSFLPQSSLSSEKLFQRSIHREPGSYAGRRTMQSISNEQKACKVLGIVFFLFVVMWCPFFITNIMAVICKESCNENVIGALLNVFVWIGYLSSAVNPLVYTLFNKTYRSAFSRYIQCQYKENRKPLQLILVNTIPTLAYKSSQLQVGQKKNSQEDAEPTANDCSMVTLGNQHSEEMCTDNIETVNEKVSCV
dFosB act-1: activators of delta FosB homodimer, primary screen, biochemical, fluorescence polarization, TAMRA-CDK5 oligo, single point; Protein FosB (Mus musculus), P13346; purified delta FosB; percent of positive-control signal above neutral wells; activation, % at 25 µM; actives 0.99% (n = 340,000); AID 493131, 2011;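 active = mean activation above about 17%, with every replicate also reaching it, limit read from the data, passing the limit was not always enough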
VIM-2 inh: VIM-2 metallo-beta-lactamase inhibitors, primary screen, biochemical, epi-absorbance readout, Pseudomonas aeruginosa enzyme; inhibition, % at 5.6 µM; actives 0.89% (n = 290,000); purified VIM-2, nitrocefin hydrolysis, epi-absorbance fluorescence;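 active = inhibition above the mean of all tested compounds plus 3 SD, cutoff set per screening run, cut at about 7.5% in these data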;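 note: red hydrolysis product quenches plate fluorescence so inhibitors raise well fluorescence; 0% = enzyme with DMSO and 100% = DMSO without enzyme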
dFosB act-2: activators of mouse delta FosB DNA binding, confirmation, biochemical, fluorescence polarization, TAMRA-CDK5 oligo, cherry-picked samples; shares compounds with dFosB act-1; purified delta FosB; normalised: neutral wells 0, positive control 100; activation, % at 24.9 µM; 2,400 tested, under 10 active;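 active = highest replicate activation at or above 34% and every replicate reaching that threshold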;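 note: higher polarization means more probe DNA bound by delta FosB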
The depositor's hits bear a star; ? = inconclusive; nt = not tested or not shown.

SMILES | IMP-1 inh | HTR2A ag | dFosB act-1 | VIM-2 inh | dFosB act-2
O=c1[nH]cc(S(=O)(=O)N2CCOCC2)c(=O)[nH]1 | nt | -3 | -1 | nt | nt
Cc1ccc(Nc2nc(N)nc(CSc3nc4ccccc4s3)n2)cc1 | -3 | -1 | 53* | -4 | 0
CC[N+](CC)(CC)CCOc1ccc(/C=C/c2ccccc2)cc1 | nt | -10 | 5 | nt | nt
COc1ccc(N(C)C(=O)c2cc3c(Cl)nc4ccccc4c3s2)cc1 | -5 | 5 | -10 | -2 | nt
O=C(COc1ncnc2ccccc12)Nc1cc(S(=O)(=O)N2CCOCC2)ccc1Cl | -2 | 1 | 46* | -3 | 2
O=C(COC(=O)c1cc(=O)[nH]c2ccccc12)NCc1ccc(Cl)cc1 | nt | 11 | 57* | nt | 4
O=C(N/N=C/c1ccccc1OCc1ccccc1)c1cccs1 | -3 | 2 | 0 | -2 | nt
CCOC(=O)Cc1nnc(NC(=O)CSc2ccc(C)cc2)s1 | -2 | 1 | -11 | 0 | nt
O=C(Nc1cc(N2CCOCC2)ncn1)NC1(C(F)(F)F)Oc2ccccc2O1 | -2 | 5 | 33* | 1 | -3
CCn1cc(C(=O)NP(=O)(Nc2ccc(C)cc2)Nc2ccc(C)cc2)c2ccccc21 | -2 | -8 | 36* | 0 | -4
COc1ccc(-c2nnc(SCC(=O)c3ccc(O)cc3O)o2)cc1 | -3 | 0 | 40* | -3 | 1
O=c1[nH]c(Cn2nnc(-c3ccccc3)n2)nc2scc(-c3ccccc3)c12 | -2 | 1 | 34* | -4 | 0
O=C(NCCc1ccc(Cl)cc1Cl)C1=CC=CN2CCS(=O)(=O)N=C12 | nt | 3 | -7 | nt | nt
NC(=O)c1ccc(NC(=O)COC(=O)/C=C/c2ccc3c(c2)OCO3)cc1 | -1 | 1 | 24* | -2 | 2
Cc1ccccc1Cn1c(=O)n(CCC(=O)NCc2ccc3c(c2)OCO3)c(=O)c2ccccc21 | -3 | 1 | 60* | -2 | -1
CCOC(=O)CSc1ccc(C(=O)NCCCN2CCOCC2)cc1[N+](=O)[O-] | -2 | 3 | 5 | 0 | nt
CCOC(=O)c1c(C)[nH]c2cc(Br)c(OC)cc12 | -3 | 1 | 18* | -1 | 5
COc1ccc(CCNC(=O)Cn2c(-c3nonc3N)nc3ccccc32)cc1OC | -2 | -3 | 10 | 0 | nt
O=C(COc1cc(F)ccc1[N+](=O)[O-])N1N=C(c2cccs2)CC1c1ccco1 (stereo not drawn) | nt | -1 | -7 | nt | nt
CCOC(=O)c1c(NC(=O)c2ccco2)sc2c1CCCC2 | -2 | 6 | 5 | 0 | nt
O=C(NCc1ccc2c(c1)OCO2)c1nnc(Cc2ccc(Cl)cc2)o1 | -1 | 3 | 27* | -1 | 3
Cc1ccc(Nc2nnc(SCc3cc(=O)n4ccsc4n3)s2)c(C)c1 | 3 | 1 | 0 | -1 | nt
CCOc1ccc(NC(=S)N2CCc3cc(OC)c(OC)cc3C2COc2ccc3c(C)cc(=O)oc3c2)cc1 (stereo not drawn) | -4 | -6 | 50* | -1 | 3
CN(C)c1nc(NCc2ccccc2)nc(N/N=C/c2ccc3c(c2)OCO3)n1 | -4 | -4 | 58* | -3 | 2
Cc1[nH]nc2nc(SCC(=O)NCCC3=CCCCC3)n(-c3ccc(Br)cc3)c(=N)c12 | -2 | -5 | 66* | -4 | 8
SMILES | IMP-1 inh | HTR2A ag | dFosB act-1 | VIM-2 inh | dFosB act-2
Cc1ccccc1C(=O)N1CCC[C@@H]1C(=O)N1CCC[C@H]1C(=O)NCc1ccncc1 | nt | 6 | nt | nt | nt
CCCS(=O)(=O)NC(=O)C1(C)CCN(C(=O)c2ccccc2F)C1 (stereo not drawn) | nt | 10 | nt | nt | nt
CCOC(=O)c1c(NC(=O)C(NCCN(C)C)c2ccccc2)sc2c1CCCC2 (stereo not drawn) | -3 | -7 | 34* | 0 | ?
COc1ccc(NS(=O)(=O)c2cccc(NC(=O)COc3ccccc3[N+](=O)[O-])c2)cc1 | nt | 1 | 25* | nt | 1
CCOC1=C2[C@@H](CN(S(=O)(=O)c3ccc(C)cc3)[C@H]2c2ccc(CC)cc2)[C@H]2C(=O)N(C)C(=O)[C@H]2C1 | nt | 1 | nt | nt | nt
O=C(Cn1nnc(-c2ccc(Cl)cc2)n1)N1CCN(C(=O)c2ccco2)CC1 | nt | -4 | -16 | nt | nt
O=C(Nc1cccc2cccnc12)c1csc(COCCO)n1 | nt | -4 | nt | nt | nt
COc1ccc2c(Cl)c(C(=O)N/N=C/c3ccc4c(c3)OCO4)sc2c1 | -2 | 5 | 34* | 0 | 0
OC(c1ccccc1)(c1nc(-c2cc3ccccc3o2)cs1)C(F)(F)F (stereo not drawn) | nt | -9 | nt | nt | nt
O=C(/C=C/c1ccccc1)NC(NC(=S)Nc1ccc(Cl)cc1)C(Cl)(Cl)Cl (stereo not drawn) | -2 | 10 | 24* | -1 | -2
CC(=O)N1CCN(C(=O)COC(=O)COc2c(C)cc(C)cc2C)CC1 | nt | 5 | -3 | nt | nt
CN1CCN(C2=Nc3c(Cl)cc(Cl)c4cccc2c34)CC1 | 0 | -9 | 20* | 7.7* | -1
CNC(=O)c1ccc(OC2CSC2)cc1 | 0 | -3 | 0 | -5 | nt
COc1ccc(NC(=O)Cn2nc(C(=O)O)c3ccccc3c2=O)cc1Cl | -2 | -2 | 93* | -1 | 4
COc1ccc(CNC(=O)CCCCCNc2nc(=S)[nH]c3ccccc23)cc1 | -2 | -2 | 39* | -3 | 2
Cc1ccc(-c2nc(NC(=O)CSc3nnc(C)s3)ns2)cc1 | -5 | 2 | 27* | 0 | -10
Cc1cc(OCC(=O)Nc2sc3c(c2C#N)CC(C)(C)NC3(C)C)c(C(C)C)cc1Cl | -3 | 2 | 62* | -4 | -1
O=[N+]([O-])c1ccc(Nc2nc(NC3CCCCC3)nc(N3CCCC3)n2)cc1 | -5 | 0 | 48* | -2 | 3
Cc1ccc(-c2nn(C)c(=O)c3ccccc23)cc1CNS(C)(=O)=O | -2 | 0 | -1 | 7 | nt
CC(=O)NCCNc1nc2cc(-c3cccc(C(F)(F)F)c3)sc2c(=O)n1C | nt | -4 | nt | nt | nt
CC(/C=N/NC(=O)COc1ccccc1C)=N\NC(=O)COc1ccccc1C | -3 | -2 | 22* | -3 | -2
CCOc1ccc(NC(=O)CN(C)C(=O)c2cc3c(s2)CCCCC3)cc1OCC | nt | 4 | -4 | nt | nt
NS(=O)(=O)c1ccc(NC(=O)c2cc(-c3cc(Cl)ccc3O)n[nH]2)cc1 | 0 | -5 | 38* | 2 | -2
CCOC1=C2[C@H](c3ccc(CC)cc3)N(S(=O)(=O)c3ccc(C)cc3)C[C@H]2n2c(=O)n(-c3ccccc3)c(=O)n2C1 | nt | -3 | nt | nt | nt
COc1ccc(C(=O)Nc2ccc(C(=O)NCCc3ccc(OC)c(OC)c3)cc2)cc1 | 1 | -1 | 41* | 1 | 3
CCOC(=O)N1CCN(C(=O)Nc2ccccc2Cl)CC1 | -4 | -1 | 1 | -2 | nt
